# Reference: publication PMC4445880 (ACS chemical biology, 2013)
# “And” between values parts separate entries of the source, which are not always exact repeats. Equal values may be shown once.
# Legend:
# GFP-ZIPK = GFP-ZIPK (Homo sapiens, UniProt O43293); experiment: FLECS elution from γ-linked ATP Sepharose; type: binding; conditions: for elution of GFP-ZIPK from ATP Sepharose: titration 0.1−300 µM
# Method in brief: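 Full-length ZIPK with N-terminal GFP was expressed in HEK293 cells. Crude lysate was bound to γ-linked ATP Sepharose for 0.5 h at 4 °C (pH 7.5, 60 mM MgCl₂), washed with high- then low-salt buffer, and split into 96-well filter plates. Test compound was added for 10 min at RT, as a 900 µM solution (screen) or 0.1−300 µM (titration), in 10% DMSO. Filtrate fluorescence was read at 485/535 nm. Controls were ATP 2−200 mM (positive) and 10% DMSO (negative). Hits were wells with >5000 counts (2.5 × background), checked by Western blot.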
# aortic SM cells = experiment: RLC20 phosphorylation in aortic smooth muscle cells, basal and S1P stimulated; type: cell-based, human; conditions: 50 µM, 30 min; for relative percent RLC20 phosphorylation, S1P stimulated state: S1P 0.25 µM
# Method in brief: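 A mouse aortic smooth muscle cell line was grown in AmnioMax with 10% FBS at 37 °C and 5% CO₂, then serum-starved for 16 h. Subconfluent cells were given S1P (0.25 µM, 5 min) or left basal. They were then treated with test compound (50 µM) or 0.1% DMSO for 30 min. Cells were lysed in 1% SDS, 300 mM NaCl and 50 mM Tris-HCl pH 7.5. Phospho-RLC20 was measured by Western blot and densitometry.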
# DAPK1 = DAPK1 (Homo sapiens, UniProt P53355); experiment: KINOMEscan active-site dependent competition binding assay; conditions: from Kd values
# [1] = tested on: rat caudal arterial smooth muscle strips; experiment: Calyculin A induced contraction of rat caudal arterial smooth muscle strips; conditions: 100 µM, calyculin A 0.5 mM; for maximum contractile force: 3 h
# Method in brief: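 Intact rat caudal arterial smooth muscle strips were contracted with calyculin A (0.5 mM, 3 h). This was done in the presence of vehicle (DMSO) or test compound at 100 µM. Maximal force was expressed as percent of an initial reference KCl contraction. Time to reach 50% of maximal contraction after calyculin A was also calculated.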
# [2] = tested on: rat caudal arterial smooth muscle; experiment: RLC20 phosphorylation in rat caudal arterial smooth muscle; conditions: 100 µM; 30 min CLa exposure
# DAPK3 = DAPK3 (Homo sapiens, UniProt O43293); experiment: KINOMEscan active-site dependent competition binding assay; conditions: DAPK3 (ZIPK); from Kd values
# PIM2 = PIM2 (Homo sapiens, UniProt Q9P1W9); experiment: 33P-ATP filter-binding kinase assay; type: biochemical
# IRAK4 = target: T1, IRAK4 (Homo sapiens, UniProt Q9NWZ3); experiment: 33P-ATP filter-binding kinase assay; type: biochemical
# T1 sequence (Q9NWZ3 1-460): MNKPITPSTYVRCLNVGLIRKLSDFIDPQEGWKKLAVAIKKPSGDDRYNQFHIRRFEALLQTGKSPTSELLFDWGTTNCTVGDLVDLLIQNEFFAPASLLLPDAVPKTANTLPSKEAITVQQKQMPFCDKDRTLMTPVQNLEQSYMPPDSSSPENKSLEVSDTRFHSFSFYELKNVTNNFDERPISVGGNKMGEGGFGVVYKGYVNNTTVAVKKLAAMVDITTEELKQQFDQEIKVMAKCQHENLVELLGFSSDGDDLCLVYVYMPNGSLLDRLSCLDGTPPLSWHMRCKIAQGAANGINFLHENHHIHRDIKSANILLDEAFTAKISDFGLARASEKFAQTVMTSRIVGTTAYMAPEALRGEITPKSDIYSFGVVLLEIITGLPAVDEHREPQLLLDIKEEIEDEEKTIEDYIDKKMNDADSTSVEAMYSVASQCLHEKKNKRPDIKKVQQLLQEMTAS
# PKA = PKA (Homo sapiens, UniProt P17612); experiment: 33P-ATP filter-binding kinase assay; type: biochemical; conditions: read-out: % activity against kinase, kinome profile
# Method in brief: (§1)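 Kinome panel of 124 purified protein kinases run by an outside profiling centre using a ³³P-ATP filter-binding assay. Test compound was tested at 10 µM. Read-out is residual % enzyme activity.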
# smMLCK = smMLCK (Homo sapiens, UniProt Q15746); experiment: 33P-ATP filter-binding kinase assay; type: biochemical
# PKN2 = PKN2 (Homo sapiens, UniProt Q16513); experiment: 33P-ATP filter-binding kinase assay; type: biochemical; conditions: read-out: % activity against kinase, kinome profile
# Method in brief: as §1
# [3] = tested on: human coronary artery smooth muscle cells (CA-VSMC); experiment: Phosphorylation in human coronary artery smooth muscle cells; type: cell-based; conditions: HS38 10 µM, 40 min
# [4] = tested on: rabbit ileum smooth muscle; experiment: Ca2+-independent force development in rabbit ileum after MC-LR; conditions: pCa 9.0; MC-LR 10 µM
# CaMK2 = experiment: 33P-ATP filter-binding kinase assay; type: biochemical, human; conditions: read-out: % activity against kinase, kinome profile
# Method in brief: as §1
# PIM1 = PIM1 (Homo sapiens, UniProt P11309); experiment: 33P-ATP filter-binding kinase assay; type: biochemical
# ROCK2 = ROCK2 (Rattus norvegicus, UniProt Q62868); experiment: 33P-ATP filter-binding kinase assay; type: biochemical, human
# rabbit ileum = experiment: RLC20 and MYPT1 phosphorylation in Ca2+-sensitized rabbit ileum; conditions: HS38 50 µM
# CK1α = CK1α (Homo sapiens, UniProt P48729); experiment: 33P-ATP filter-binding kinase assay; type: biochemical; conditions: read-out: % activity against kinase, kinome profile
# Method in brief: as §1
# Chain of GFP-ZIPK (O43293 whole entry): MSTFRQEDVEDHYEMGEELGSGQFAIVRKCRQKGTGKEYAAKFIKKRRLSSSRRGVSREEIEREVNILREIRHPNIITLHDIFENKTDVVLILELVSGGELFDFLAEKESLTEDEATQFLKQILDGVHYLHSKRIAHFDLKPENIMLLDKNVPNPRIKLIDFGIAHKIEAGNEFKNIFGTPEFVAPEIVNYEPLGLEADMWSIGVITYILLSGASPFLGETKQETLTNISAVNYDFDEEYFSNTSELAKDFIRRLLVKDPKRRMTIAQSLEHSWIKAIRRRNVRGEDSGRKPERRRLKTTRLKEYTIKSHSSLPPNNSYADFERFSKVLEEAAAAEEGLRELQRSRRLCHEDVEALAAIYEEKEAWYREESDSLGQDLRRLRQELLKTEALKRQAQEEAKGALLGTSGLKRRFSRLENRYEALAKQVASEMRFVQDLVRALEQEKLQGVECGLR
# Chain of ROCK2 (Q62868 2-543 limits assumed): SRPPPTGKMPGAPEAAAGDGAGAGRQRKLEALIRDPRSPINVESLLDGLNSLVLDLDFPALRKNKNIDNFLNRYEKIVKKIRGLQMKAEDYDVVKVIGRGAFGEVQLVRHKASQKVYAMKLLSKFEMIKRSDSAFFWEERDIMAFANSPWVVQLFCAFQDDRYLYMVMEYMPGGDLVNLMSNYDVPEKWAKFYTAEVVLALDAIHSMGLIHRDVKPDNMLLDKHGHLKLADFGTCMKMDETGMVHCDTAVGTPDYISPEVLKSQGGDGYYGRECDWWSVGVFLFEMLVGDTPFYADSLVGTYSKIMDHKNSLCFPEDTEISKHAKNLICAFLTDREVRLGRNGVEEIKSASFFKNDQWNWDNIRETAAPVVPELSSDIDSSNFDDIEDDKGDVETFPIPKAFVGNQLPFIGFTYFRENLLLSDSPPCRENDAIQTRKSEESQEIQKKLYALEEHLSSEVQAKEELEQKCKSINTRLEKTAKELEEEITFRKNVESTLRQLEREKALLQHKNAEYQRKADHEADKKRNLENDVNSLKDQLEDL
# Chain of DAPK3 (O43293 whole entry): as the sequence (O43293 whole entry) above
# Chain of CK1α (P48729 whole entry): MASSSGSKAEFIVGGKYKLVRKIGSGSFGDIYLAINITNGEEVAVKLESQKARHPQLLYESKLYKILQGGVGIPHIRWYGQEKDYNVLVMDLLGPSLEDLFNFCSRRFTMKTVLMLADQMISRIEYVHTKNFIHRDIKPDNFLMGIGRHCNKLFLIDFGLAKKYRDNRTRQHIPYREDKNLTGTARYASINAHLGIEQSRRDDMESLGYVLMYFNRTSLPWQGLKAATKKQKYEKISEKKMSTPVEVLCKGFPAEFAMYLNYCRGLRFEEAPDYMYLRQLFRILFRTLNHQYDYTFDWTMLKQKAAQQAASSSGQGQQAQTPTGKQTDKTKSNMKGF
# Chain of smMLCK (Q15746 1464-1719 limits assumed): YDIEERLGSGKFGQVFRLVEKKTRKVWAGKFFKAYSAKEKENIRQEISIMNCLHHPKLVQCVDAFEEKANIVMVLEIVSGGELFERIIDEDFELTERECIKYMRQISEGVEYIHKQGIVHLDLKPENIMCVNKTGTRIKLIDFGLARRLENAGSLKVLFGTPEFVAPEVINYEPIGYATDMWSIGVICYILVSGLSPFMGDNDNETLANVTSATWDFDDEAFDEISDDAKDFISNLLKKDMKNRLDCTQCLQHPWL
# Chain of DAPK1 (P53355 whole entry): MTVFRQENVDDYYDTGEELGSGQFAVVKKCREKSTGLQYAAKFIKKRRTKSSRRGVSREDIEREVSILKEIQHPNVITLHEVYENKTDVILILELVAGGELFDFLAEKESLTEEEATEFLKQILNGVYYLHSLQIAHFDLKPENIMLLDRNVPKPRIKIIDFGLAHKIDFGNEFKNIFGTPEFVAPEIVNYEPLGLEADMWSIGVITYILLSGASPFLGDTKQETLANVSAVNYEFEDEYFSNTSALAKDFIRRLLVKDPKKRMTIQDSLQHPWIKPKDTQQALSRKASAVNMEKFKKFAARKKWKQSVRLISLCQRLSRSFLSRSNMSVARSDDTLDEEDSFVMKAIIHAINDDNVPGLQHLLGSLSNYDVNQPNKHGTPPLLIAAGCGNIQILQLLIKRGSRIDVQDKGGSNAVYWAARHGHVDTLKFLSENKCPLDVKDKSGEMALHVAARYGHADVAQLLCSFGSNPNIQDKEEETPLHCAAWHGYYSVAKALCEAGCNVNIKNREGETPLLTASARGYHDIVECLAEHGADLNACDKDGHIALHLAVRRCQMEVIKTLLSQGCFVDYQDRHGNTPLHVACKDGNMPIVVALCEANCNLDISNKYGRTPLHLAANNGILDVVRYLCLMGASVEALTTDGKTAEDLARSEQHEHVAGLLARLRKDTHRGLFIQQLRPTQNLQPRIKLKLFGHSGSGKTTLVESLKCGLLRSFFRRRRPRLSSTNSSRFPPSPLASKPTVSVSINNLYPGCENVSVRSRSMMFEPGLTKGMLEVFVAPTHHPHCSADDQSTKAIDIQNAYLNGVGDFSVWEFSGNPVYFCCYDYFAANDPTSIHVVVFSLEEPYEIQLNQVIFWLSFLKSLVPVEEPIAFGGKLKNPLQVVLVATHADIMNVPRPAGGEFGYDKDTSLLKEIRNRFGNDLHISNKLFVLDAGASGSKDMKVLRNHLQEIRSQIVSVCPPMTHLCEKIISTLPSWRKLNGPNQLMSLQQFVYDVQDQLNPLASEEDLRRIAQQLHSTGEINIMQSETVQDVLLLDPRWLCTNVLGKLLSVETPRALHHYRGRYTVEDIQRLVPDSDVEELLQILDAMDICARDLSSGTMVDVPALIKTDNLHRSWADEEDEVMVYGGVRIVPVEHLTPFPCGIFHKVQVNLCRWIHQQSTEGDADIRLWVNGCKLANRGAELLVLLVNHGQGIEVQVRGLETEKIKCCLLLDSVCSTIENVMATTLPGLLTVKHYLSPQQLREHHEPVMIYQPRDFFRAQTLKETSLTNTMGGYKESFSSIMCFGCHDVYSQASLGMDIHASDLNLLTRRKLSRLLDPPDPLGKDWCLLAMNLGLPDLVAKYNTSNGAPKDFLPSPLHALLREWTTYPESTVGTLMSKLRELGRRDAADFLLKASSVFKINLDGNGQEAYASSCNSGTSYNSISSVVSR
# Chain of PIM2 (Q9P1W9 whole entry): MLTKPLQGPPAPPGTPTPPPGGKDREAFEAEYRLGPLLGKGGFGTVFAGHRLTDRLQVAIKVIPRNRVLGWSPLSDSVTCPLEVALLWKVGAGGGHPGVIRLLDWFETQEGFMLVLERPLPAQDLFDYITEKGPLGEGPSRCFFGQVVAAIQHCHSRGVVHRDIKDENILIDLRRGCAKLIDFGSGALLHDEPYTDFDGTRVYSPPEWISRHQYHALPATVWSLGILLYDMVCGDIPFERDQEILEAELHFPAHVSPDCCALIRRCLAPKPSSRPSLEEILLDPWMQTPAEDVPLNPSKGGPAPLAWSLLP
# Chain of PIM1 (P11309 whole entry): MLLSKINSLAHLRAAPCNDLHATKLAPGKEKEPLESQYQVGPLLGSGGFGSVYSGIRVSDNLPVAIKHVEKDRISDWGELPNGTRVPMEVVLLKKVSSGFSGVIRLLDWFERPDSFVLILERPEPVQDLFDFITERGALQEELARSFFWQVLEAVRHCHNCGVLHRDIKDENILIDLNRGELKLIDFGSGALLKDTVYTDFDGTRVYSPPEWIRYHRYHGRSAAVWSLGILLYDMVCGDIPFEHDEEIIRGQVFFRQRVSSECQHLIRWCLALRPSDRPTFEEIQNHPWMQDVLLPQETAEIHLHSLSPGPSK
# Chain of PKN2 (Q16513 whole entry): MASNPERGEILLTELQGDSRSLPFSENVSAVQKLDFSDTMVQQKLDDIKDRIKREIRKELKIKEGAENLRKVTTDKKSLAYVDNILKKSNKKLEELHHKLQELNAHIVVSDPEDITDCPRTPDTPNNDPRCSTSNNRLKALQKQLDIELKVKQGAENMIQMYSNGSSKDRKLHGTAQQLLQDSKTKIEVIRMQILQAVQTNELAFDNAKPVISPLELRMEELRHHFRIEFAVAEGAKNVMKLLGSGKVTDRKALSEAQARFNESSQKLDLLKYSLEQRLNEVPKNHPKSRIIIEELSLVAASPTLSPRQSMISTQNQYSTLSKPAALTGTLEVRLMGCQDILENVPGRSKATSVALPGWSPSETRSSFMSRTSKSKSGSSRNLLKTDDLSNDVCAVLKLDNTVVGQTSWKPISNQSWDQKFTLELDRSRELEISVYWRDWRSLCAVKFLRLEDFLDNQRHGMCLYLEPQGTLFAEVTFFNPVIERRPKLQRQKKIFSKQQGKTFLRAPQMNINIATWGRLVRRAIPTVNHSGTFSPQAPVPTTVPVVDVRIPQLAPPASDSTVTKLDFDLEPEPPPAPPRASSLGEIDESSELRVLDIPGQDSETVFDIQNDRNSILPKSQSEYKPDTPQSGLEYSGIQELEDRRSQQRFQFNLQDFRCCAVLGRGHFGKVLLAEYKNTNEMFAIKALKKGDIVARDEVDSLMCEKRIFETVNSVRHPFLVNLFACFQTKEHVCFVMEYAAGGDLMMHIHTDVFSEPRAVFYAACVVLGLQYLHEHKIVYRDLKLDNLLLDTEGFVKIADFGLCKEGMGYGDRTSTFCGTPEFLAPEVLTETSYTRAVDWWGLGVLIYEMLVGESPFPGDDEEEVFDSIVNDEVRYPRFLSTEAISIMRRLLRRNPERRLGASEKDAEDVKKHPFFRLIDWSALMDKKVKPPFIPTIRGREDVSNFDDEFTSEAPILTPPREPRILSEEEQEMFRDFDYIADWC
smiles,measurement,setting,value
"O=S(=O)(c1cccc2c(I)cccc12)N1CCCNCC1 [ML-7, reference compound]",elution of GFP-ZIPK from ATP Sepharose,GFP-ZIPK,failed to elute GFP-ZIPK
"O=c1[nH]c(SCCO)nc2c1cnn2-c1cccc(Cl)c1 [HS43, 1-(3-Chlorophenyl)-6-((2-hydroxyethyl)thio)-1,5-dihydro-4H-pyrazolo[3,4-d]pyrimidin-4-one]","relative percent RLC20 phosphorylation, basal (unstimulated) state",aortic SM cells,did not significantly affect
same,"relative percent RLC20 phosphorylation, S1P stimulated state",aortic SM cells,did not significantly affect
same,fold less potent than HS38,DAPK1,~ 5 fold
same,elution of GFP-ZIPK from ATP Sepharose,GFP-ZIPK,eluted far less GFP-ZIPK
same,time required to reach 50% of maximal contraction (t1/2 max),[1],did not significantly affect
same,maximum contractile force,[1],did not significantly affect
same,RLC20 phosphorylation,[2],did not affect
same,fold less potent than HS38 / lower affinity,DAPK3,5 fold and ~ 5 fold
"CC(Sc1nc2c(cnn2-c2cccc(Cl)c2)c(=O)[nH]1)C(N)=O (stereo not shown) [HS38, 2-((1-(3-chlorophenyl)-4-oxo-4,5-dihydro-1H-pyrazolo[3,4-d]pyrimidin-6-yl)thio)propanamide]",fold less potent than against DAPK1 and PIM3,PIM2,~ 100 fold
same,fold less potent than against DAPK1 and PIM3,IRAK4,~ 10 fold
same,inhibition,PKA,< 10%
same,fold less potent than against DAPK1 and PIM3,smMLCK,~ 100 fold
same,inhibition,PKN2,< 10%
same,"relative percent RLC20 phosphorylation, basal (unstimulated) state",aortic SM cells,significantly decreased
same,"relative percent RLC20 phosphorylation, S1P stimulated state",aortic SM cells,significantly decreased
same,phosphorylation state of Par-4,[3],not significantly affected
same,phosphorylation state of T855 of MYPT1,[3],not significantly affected
same,decrease in RLC20 phosphorylation,[3]; serum-free and 5% FBS conditions,21−23%
same,increase in fluorescence above background,"GFP-ZIPK; FLECS screen, elution of GFP-ZIPK, drug candidate 900 µM solution",> 4 fold
same,elution of GFP-ZIPK from ATP Sepharose,GFP-ZIPK,produced a sigmoidal curve
same,time required to reach 50% of maximal contraction (t1/2 max),[1],more than doubled
same,maximum contractile force,[1],without significantly affecting
same,lag time to the onset of force,[4],increased
same,rate of force development (t1/2),[4],increased
same,inhibition,CaMK2,< 10%
same,fold less potent than against DAPK1 and PIM3,PIM1,~ 10 fold
same,RLC20 phosphorylation,[2],significant reduction
same,IC50,ROCK2,> 200 µM
same,activity against ROCK2,"ROCK2; ROCK2, duplicate validation",completely inactive
same,inhibition,"ROCK2; read-out: % activity against kinase, ROCK2, kinome profile",< 10%
same,MYPT1 Thr696 phosphorylation level,rabbit ileum,significantly reduced
same,RLC20 phosphorylation level,rabbit ileum,significantly reduced
same,inhibition,CK1α,< 10%
